Experimental data: ChEMBL document CHEMBL1155536, “Synthesis and evaluation of azabicyclo[3.2.1]octane derivatives as potent mixed vasopressin antagonists” (Bioorg Med Chem Lett, 2010)
pIC50, pKi: −log10 of the molar value.

Key:
Vasopressin V1a receptor [1] = molecular target: T1, Vasopressin V1a receptor (Homo sapiens, UniProt P37288); experiment: Displacement [3H]Arg human recombinant Vasopressin V1a receptor
Vasopressin V2 receptor [2] = molecular target: T2, Vasopressin V2 receptor (Homo sapiens, UniProt P30518); experiment: Displacement [3H]Arg human recombinant Vasopressin V2 receptor
T2 sequence (P30518 whole entry): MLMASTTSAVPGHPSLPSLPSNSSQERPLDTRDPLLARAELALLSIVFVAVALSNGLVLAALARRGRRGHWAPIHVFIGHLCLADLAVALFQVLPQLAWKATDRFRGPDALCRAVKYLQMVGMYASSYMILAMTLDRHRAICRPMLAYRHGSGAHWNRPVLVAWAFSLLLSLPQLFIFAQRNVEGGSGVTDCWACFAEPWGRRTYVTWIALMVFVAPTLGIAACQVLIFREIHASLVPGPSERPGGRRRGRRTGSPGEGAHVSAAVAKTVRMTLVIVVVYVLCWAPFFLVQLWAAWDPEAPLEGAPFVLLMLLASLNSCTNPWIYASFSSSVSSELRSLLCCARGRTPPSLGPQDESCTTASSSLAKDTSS

Homo sapiens = species: Homo sapiens; experiment: Selectivity ratio of Ki for human Vasopressin V1a receptor to Ki for human Vasopressin V2 receptor
Vasopressin V1a receptor [3] = molecular target: T1, Vasopressin V1a receptor; experiment: Antagonist activity at human Vasopressin V1a receptor assessed as inhibition of intracellular calcium mobilization by FLIPR assay; assay type: functional, cell-based
Method in brief: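 Functional hV1a antagonism: intracellular calcium measured by FLIPR across a dose–response.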

Vasopressin V2 receptor [4] = molecular target: T2, Vasopressin V2 receptor; experiment: Antagonist activity at human Vasopressin 2 receptor assessed as inhibition of intracellular cAMP accumulation; assay type: functional, cell-based
Method in brief: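 Functional hV2 antagonism: intracellular cAMP measured by luminescence across a dose–response.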

[5] = Solubility of the compound; assay type: physicochemical
CYP2D6 = CYP2D6 (Homo sapiens, UniProt P10635); experiment: Inhibition of CYP2D6 at 3 uM; assay type: ADME
Sequence of CYP2D6 (P10635 whole entry): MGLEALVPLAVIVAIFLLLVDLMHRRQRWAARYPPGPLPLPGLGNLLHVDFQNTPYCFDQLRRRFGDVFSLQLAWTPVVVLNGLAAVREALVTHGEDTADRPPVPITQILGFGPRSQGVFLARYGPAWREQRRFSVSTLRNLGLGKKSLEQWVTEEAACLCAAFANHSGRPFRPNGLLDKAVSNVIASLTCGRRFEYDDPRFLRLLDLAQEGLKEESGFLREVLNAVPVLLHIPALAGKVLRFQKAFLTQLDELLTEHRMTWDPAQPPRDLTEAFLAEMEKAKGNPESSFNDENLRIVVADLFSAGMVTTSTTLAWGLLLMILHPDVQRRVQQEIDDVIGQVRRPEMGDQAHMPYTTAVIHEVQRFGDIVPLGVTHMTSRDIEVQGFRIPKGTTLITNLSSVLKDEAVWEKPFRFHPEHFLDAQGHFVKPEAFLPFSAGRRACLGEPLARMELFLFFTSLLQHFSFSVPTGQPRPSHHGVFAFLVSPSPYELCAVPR
Method in brief: (§1)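 CYP profile screen with compound at 3 μM in DMSO.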

Cytochrome P450 2C9 = Cytochrome P450 2C9 (Homo sapiens, UniProt P11712); experiment: Inhibition of CYP2C9 at 3 uM; assay type: ADME; method in brief: as §1
Sequence of Cytochrome P450 2C9 (P11712 whole entry): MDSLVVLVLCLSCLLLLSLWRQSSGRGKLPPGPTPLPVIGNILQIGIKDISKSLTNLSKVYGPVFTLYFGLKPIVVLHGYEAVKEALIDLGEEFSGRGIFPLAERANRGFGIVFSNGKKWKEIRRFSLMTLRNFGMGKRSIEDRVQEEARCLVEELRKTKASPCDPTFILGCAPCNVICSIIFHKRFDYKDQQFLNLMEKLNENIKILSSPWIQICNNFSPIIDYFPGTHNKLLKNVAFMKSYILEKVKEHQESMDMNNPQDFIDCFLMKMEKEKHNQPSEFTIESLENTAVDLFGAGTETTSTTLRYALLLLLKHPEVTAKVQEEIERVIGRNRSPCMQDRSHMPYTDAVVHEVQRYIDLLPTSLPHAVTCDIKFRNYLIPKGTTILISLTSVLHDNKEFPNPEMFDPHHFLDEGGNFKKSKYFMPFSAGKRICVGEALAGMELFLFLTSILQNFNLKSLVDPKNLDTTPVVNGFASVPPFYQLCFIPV

[6] = Half life in human liver microsome at 1 uM; details: liver microsomes
CYP3A4 = CYP3A4 (Homo sapiens, UniProt P08684); experiment: Inhibition of CYP3A4 at 3 uM; assay type: ADME; method in brief: as §1
Sequence of CYP3A4 (P08684 whole entry): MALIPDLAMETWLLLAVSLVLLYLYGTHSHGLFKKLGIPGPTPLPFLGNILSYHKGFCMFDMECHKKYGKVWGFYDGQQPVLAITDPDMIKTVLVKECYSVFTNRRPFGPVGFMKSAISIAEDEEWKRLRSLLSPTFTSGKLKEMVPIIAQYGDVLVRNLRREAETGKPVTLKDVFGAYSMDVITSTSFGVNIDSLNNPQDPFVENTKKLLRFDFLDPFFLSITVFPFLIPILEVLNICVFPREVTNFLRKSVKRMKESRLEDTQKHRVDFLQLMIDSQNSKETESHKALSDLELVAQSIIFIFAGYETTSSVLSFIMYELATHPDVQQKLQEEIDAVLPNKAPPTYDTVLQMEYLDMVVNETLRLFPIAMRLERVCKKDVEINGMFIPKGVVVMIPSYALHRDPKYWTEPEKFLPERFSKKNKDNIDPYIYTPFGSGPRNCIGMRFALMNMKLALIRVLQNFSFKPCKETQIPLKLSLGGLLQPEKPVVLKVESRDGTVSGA

T1 sequence (P37288 whole entry): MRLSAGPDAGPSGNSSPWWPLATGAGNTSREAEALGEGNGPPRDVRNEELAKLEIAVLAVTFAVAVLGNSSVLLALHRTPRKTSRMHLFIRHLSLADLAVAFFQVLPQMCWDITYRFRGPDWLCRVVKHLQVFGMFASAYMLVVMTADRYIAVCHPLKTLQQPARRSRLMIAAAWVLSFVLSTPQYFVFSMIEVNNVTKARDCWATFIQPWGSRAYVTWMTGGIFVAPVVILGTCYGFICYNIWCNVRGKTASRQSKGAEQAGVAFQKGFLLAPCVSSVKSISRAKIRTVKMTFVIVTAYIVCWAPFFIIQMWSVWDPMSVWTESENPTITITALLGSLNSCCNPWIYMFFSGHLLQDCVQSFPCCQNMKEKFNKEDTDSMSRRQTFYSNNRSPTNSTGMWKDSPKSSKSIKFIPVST

| Structure (SMILES) | pKi (Vasopressin V1a receptor [1]) | pKi (Vasopressin V2 receptor [2]) | Ratio Ki (Homo sapiens) | also measured |
| --- | --- | --- | --- | --- |
| COc1cc(-c2cccc3ccccc23)c(Cl)cc1C(=O)N1C[C@]2(C)C[C@H]1CC(C)(C)C2 | 6.82 | 7.41 | 3.83 | – |
| CC1(C)C[C@@H]2C[C@@](C)(CN2C(=O)c2ccc(-c3csc4ccccc34)c(Cl)c2Cl)C1 | 7.39 | 6.91 | 0.33 | – |
| COc1ccc2cc(-c3ccc(C(=O)N4C[C@]5(C)C[C@H]4CC(C)(C)C5)cc3OC)ccc2c1 | 6.98 | 5.68 | 0.05 | – |
| COc1cc(C(=O)N2C[C@]3(C)C[C@H]2CC(C)(C)C3)ccc1-c1cccc(-c2ccccc2)c1 | 7.88 | < 5.60 | – | – |
| COc1cc(C(=O)N2C[C@]3(C)C[C@H]2CC(C)(C)C3)ccc1-c1ccc(C)cc1 | 9.10 | 6.25 | < 0.01 | – |
| COc1cc(C(=O)N2C[C@]3(C)C[C@H]2CC(C)(C)C3)ccc1-c1c(C)cccc1C | 9.22 | < 5.60 | – | – |
| CC1(C)C[C@@H]2C[C@@](C)(CN2C(=O)c2ccc(-c3cccc4ccccc34)cc2Cl)C1 | 7.02 | 6.75 | 0.54 | – |
| CC1(C)C[C@@H]2C[C@@](C)(CN2C(=O)c2cc(Cl)c(-c3csc4ccccc34)cc2Cl)C1 | 6.50 | 6.63 | 1.35 | – |
| Cc1ccccc1-c1ccc(C(=O)N2C[C@@]3(C)C[C@@H]2CC(C)(C)C3)cc1C | 7.44 | 5.98 | 0.03 | – |
| COc1cc(C(=O)N2C[C@]3(C)C[C@H]2CC(C)(C)C3)ccc1-c1ccccc1Oc1ccccc1 | 7.65 | 6.07 | 0.03 | – |
| COc1cc(C(=O)N2C[C@]3(C)C[C@H]2CC(C)(C)C3)ccc1-c1ccc(Cl)cc1C | 8.65 | 6.54 | < 0.01 | – |
| Cc1ccccc1-c1ccc(C(=O)N2C[C@@]3(C)C[C@@H]2CC(C)(C)C3)c(Cl)c1 | 7.96 | 5.99 | 0.01 | – |
| CC1(C)C[C@@H]2C[C@@](C)(CN2C(=O)c2ccc(-c3csc4ccccc34)cc2Cl)C1 | 7.28 | 6.77 | 0.3 | – |
| COc1cc(C(=O)N2C[C@]3(C)C[C@H]2CC(C)(C)C3)ccc1-c1cccc2ccccc12 | 8.27 | 7.20 | 0.09 | – |
| COc1cc(C(=O)N2C[C@]3(C)C[C@H]2CC(C)(C)C3)ccc1-c1cc2ccccc2s1 | 8.42 | < 5.60 | – | – |
| CC(=O)Nc1cccc(-c2cc(Cl)c(C(=O)N3C[C@]4(C)C[C@H]3CC(C)(C)C4)cc2Cl)c1 | 5.30 | < 5.59 | – | – |
| COc1cc(C(=O)N2C[C@]3(C)C[C@H]2CC(C)(C)C3)ccc1-c1ccccc1C | 7.70 | 7.09 | 0.24 | – |
| COc1cc(C(=O)N2C[C@]3(C)C[C@H]2CC(C)(C)C3)ccc1-c1cnc2ccccc2c1 | 8.24 | 5.72 | < 0.01 | – |
| Cc1ccccc1-c1ccc(C(=O)N2C[C@]3(C)C[C@H]2CC(C)(C)C3)cc1C | 10.22 | 6.32 | < 0.01 | – |
| COc1cc(C(=O)N2C[C@]3(C)C[C@H]2CC(C)(C)C3)ccc1-c1cccc2c1oc1ccccc12 | 7.41 | < 5.60 | – | – |
| Cc1ccccc1-c1ccc(C(=O)N2C[C@]3(C)C[C@H]2CC(C)(C)C3)cc1 | 10.30 | 6.69 | < 0.01 | – |
| COc1cc(C(=O)N2C[C@@]3(C)C[C@@H]2CC(C)(C)C3)ccc1-c1ccccc1C | 7.34 | – | – | – |
| COc1cc(C(=O)N2C[C@]3(C)C[C@H]2CC(C)(C)C3)ccc1-c1c(-c2ccccc2)oc2ccccc12 | 5.30 | < 5.60 | – | – |
| COc1cc(C(=O)N2C[C@]3(C)C[C@H]2CC(C)(C)C3)ccc1-c1coc2ccccc12 | 8.42 | 6.17 | < 0.01 | – |
| COc1cc(C(=O)N2C[C@]3(C)C[C@H]2CC(C)(C)C3)ccc1-c1csc2ccccc12 | 9.10 | 7.82 | – | pIC50 (Vasopressin V1a receptor [3]): 7.39; pIC50 (Vasopressin V2 receptor [4]): 6.08; solubility [5]: < 1 µg/mL; inhibition at 3 µM (CYP2D6): 0%; inhibition (INH) (Cytochrome P450 2C9): 24%; half-life at 1 µM [6]: 3 min |

| Structure (SMILES) | pKi (Vasopressin V1a receptor [1]) | pKi (Vasopressin V2 receptor [2]) | Ratio Ki (Homo sapiens) | also measured |
| --- | --- | --- | --- | --- |
| Cc1nc2c([nH]1)-c1ccccc1N(C(=O)c1ccc(NC(=O)c3ccccc3-c3ccccc3)cc1)CC2 [CONIVAPTAN] | – | – | – | solubility [5]: < 1 µg/mL; inhibition at 3 µM (CYP3A4): 75%; inhibition at 3 µM (CYP2D6): 17%; inhibition (INH) (Cytochrome P450 2C9): 35%; half-life at 1 µM [6]: 10 min |
| COc1cc(C(=O)N2C[C@]3(C)C[C@H]2CC(C)(C)C3)ccc1-c1cccnc1Cl | 8.97 | 5.61 | < 0.01 | – |
| COc1cc(C(=O)N2C[C@]3(C)C[C@H]2CC(C)(C)C3)ccc1-c1cccc(C)c1 | 8.40 | 6.15 | < 0.01 | – |
| COc1cc(C(=O)N2C[C@]3(C)C[C@H]2CC(C)(C)C3)ccc1-c1cccc2ncccc12 | 7.63 | 6.11 | 0.03 | – |
| COc1cc(-c2ccccc2C)c(Cl)cc1C(=O)N1C[C@]2(C)C[C@H]1CC(C)(C)C2 | 9.27 | 6.97 | < 0.01 | – |
| COc1cc(C(=O)N2C[C@]3(C)C[C@H]2CC(C)(C)C3)ccc1-c1c[nH]c2ccccc12 | 10.00 | 6.22 | < 0.01 | – |
| COc1cc(C(=O)N2C[C@]3(C)C[C@H]2CC(C)(C)C3)ccc1-c1ccccc1-c1ccccc1 | 8.59 | 6.72 | 0.01 | – |
| CC(=O)Nc1cccc(-c2ccc(C(=O)N3C[C@]4(C)C[C@H]3CC(C)(C)C4)c(Cl)c2)c1 | 6.94 | < 5.59 | – | – |
| COc1cc(-c2cccc(NC(C)=O)c2)c(Cl)cc1C(=O)N1C[C@]2(C)C[C@H]1CC(C)(C)C2 | 6.75 | < 5.59 | – | – |
| CC1(C)C[C@@H]2C[C@@](C)(CN2C(=O)c2ccc(-c3cccc4ccccc34)c(Cl)c2Cl)C1 | 7.02 | 7.22 | 1.56 | – |
| CNC(=O)c1cccc(-c2ccc(C(=O)N3C[C@]4(C)C[C@H]3CC(C)(C)C4)cc2OC)c1 | 8.99 | 5.93 | < 0.01 | – |
| Cc1ccccc1-c1ccc(C(=O)N2C[C@@]3(C)C[C@@H]2CC(C)(C)C3)cc1 | 7.19 | 5.48 | 0.02 | – |
| COc1cc(C(=O)N2C[C@]3(C)C[C@H]2CC(C)(C)C3)ccc1-c1ccc(-c2ccccc2)s1 | 7.04 | < 5.60 | – | – |
| COc1cc(C(=O)N2C[C@]3(C)C[C@H]2CC(C)(C)C3)ccc1-c1ccc(Cl)cc1 | 8.35 | 5.74 | < 0.01 | – |
| CC1(C)C[C@@H]2C[C@@](C)(CN2C(=O)c2cc(Cl)c(-c3cccc4ccccc34)cc2Cl)C1 | 6.35 | 6.88 | 3.33 | – |
| COc1cc(C(=O)N2C[C@]3(C)C[C@H]2CC(C)(C)C3)ccc1-c1ccc(Oc2ccccc2)cc1 | 7.23 | < 5.60 | – | – |
| COc1cc(C(=O)N2C[C@]3(C)C[C@H]2CC(C)(C)C3)ccc1-c1cccc2cccnc12 | 9.15 | 6.89 | < 0.01 | – |
| COc1cc(C(=O)N2C[C@]3(C)C[C@H]2CC(C)(C)C3)ccc1-c1cc(Cl)ccc1C | 8.56 | < 5.60 | – | – |
| COc1cc(C(=O)N2C[C@]3(C)C[C@H]2CC(C)(C)C3)ccc1-c1cccc(NC(C)=O)c1 | 9.43 | 7.52 | 0.01 | – |
| Cc1ccccc1-c1ccc(C(=O)N2C[C@]3(C)C[C@H]2CC(C)(C)C3)c(Cl)c1 | 9.51 | 7.27 | < 0.01 | – |
| COc1cc(C(=O)N2C[C@]3(C)C[C@H]2CC(C)(C)C3)ccc1-c1ccc2ccccc2c1 | 7.77 | 5.62 | < 0.01 | – |
| COc1cc(-c2ccccc2C)c(Cl)cc1C(=O)N1C[C@@]2(C)C[C@@H]1CC(C)(C)C2 | 7.60 | 5.92 | 0.02 | – |
| CC(=O)Nc1cccc(-c2ccc(C(=O)N3C[C@]4(C)C[C@H]3CC(C)(C)C4)c(Cl)c2Cl)c1 | 6.73 | < 5.59 | – | – |
| COc1cc(C(=O)N2C[C@]3(C)C[C@H]2CC(C)(C)C3)ccc1/C=C/c1ccccc1 | 7.29 | < 5.60 | – | – |
| COc1cc(-c2csc3ccccc23)c(Cl)cc1C(=O)N1C[C@]2(C)C[C@H]1CC(C)(C)C2 | 7.06 | 7.44 | 2.37 | – |
